Autophagy HCS – modulators of autophagy. MEF GFP-LC3 puncta imaging; test concentration mostly 10 µM. calls only at 10 µM (by protocol). 190,000 tested, 0.98% active. AID 463193;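 active = percentage of spot-positive cells more than 3 SD above its plate mean, without a fluorescence outlier flag or 80% toxicity; inconclusive = no clear call, values can overlap the other calls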;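 also: spot-positive cell cutoff set from DMSO-treated cells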
HSV replic up – HSV replication enhancement. maximum fold increase. HSV replication augmentation in cells, fold increase. 220,000 tested, 0.005% active; in the data active = maximum fold increase above about 1.5; inconclusive = no clear call, values can overlap the other calls; tested in PC3 cells
Dynein transport – blocks dynein driven cargo transport along microtubules | 220,000 tested, 0.47% active | z-score, hits read low | 3617.4 mouse cells, GR-EGFP nuclear translocation imaging; test concentration mostly 20 µM; stimulated with dexamethasone, 1 µM; active compounds read low;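 active = plate z-score of nuclear minus cytoplasmic receptor signal below a set negative limit, without overly bright fluorescence or cell loss, cut at about -3.5 in these data, passing the limit was not always enough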;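 also: z-score of nuclear minus cytoplasmic ring GR-EGFP intensity difference per well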
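Also added – dexamethasone, 1.0 µM final · Buffer or medium – tet-free, stripped-serum medium · Schedule – induction 48 h, compound 1 h, agonist 30 min · Detection – formaldehyde fixation, Hoechst nuclear stain, 10x automated fluorescence imaging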
TNF death inh – blocks TNF-alpha induced death of Jurkat FADD-/- cells | activation (protection from cell death), % at 10 µM | Jurkat FADD-/- TNF necroptosis rescue, ATP luminescence, 24 h; 0 = TNF only, 100 = no-TNF cells | 220,000 tested, 0.068% active;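 active = activation, meaning protection from cell death, of at least 50% relative to plate controls; inactive = activation below 50%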;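 also: necroptosis triggered by 40 ng/mL TNF-alpha added together with compound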
Furin inh – blocks human furin protease activity | P09958 | 220,000 tested, 0.061% active | purified furin, fluorogenic substrate cleavage | AID 463115 | inhibition, % at 20 µM or 30 µM; in the data active = inhibition above about 25%
Target sequence (P09958 108-714 limits assumed): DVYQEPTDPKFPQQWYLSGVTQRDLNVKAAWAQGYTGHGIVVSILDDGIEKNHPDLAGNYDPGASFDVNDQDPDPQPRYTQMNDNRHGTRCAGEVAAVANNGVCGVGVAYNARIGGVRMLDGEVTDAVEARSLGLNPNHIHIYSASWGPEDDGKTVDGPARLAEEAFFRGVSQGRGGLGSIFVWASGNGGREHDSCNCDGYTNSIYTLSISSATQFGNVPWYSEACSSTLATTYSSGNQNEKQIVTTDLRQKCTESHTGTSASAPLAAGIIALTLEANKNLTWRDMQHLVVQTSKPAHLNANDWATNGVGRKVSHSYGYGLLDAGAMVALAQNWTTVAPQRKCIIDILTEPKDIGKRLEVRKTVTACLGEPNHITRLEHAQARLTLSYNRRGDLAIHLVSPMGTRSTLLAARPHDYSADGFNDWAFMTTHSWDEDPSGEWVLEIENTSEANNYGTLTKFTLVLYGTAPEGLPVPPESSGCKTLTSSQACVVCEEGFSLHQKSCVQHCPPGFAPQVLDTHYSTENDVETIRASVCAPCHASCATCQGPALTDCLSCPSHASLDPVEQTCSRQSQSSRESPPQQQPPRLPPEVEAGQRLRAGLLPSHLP
L929 necroptosis – L929 zVAD cell death inhibition. viability rescue, % at 10 µM. 220,000 tested, 0.38% active. L929 zVAD necroptosis rescue, ATP luminescence, 24 h; with zVAD 60 µM;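 active = activation, scaled between plate controls, above about 75%, limit read from the data; inactive = activation under that limit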;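 also: 0% = zVAD with DMSO and 100% = DMSO alone without zVAD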
Dynein inh conf – dynein cargo transport inhibition, confirmation. shares compounds with Dynein transport. 3617.4 GR-EGFP nuclear translocation imaging, dexamethasone-induced. calls only at 20 µM. 1,000 tested, 69% active. AID 463116;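 active = inhibition of receptor movement into the nucleus at or above a set limit in both runs, with normal cell brightness and cell count; inconclusive = limit reached in only one run, brightness and count normal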;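 also: dexamethasone at 1 µM final in well for 30 min; nuclear minus cytoplasmic GR-EGFP mean intensity difference in channel 2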
Active calls of the source: *; i = inactive; ? = inconclusive; / = not tested or not shown; + = active, no number. Sampled rows, rich in hits. Any-hit rate of the full collection: about 1.8%.

SMILES	Autophagy HCS	HSV replic up	Dynein transport	TNF death inh	Furin inh	L929 necroptosis	Dynein inh conf
N#CC1=C(N)OC2=C(CC/C2=C\c2ccccc2)C1c1ccccc1 (stereo not given)	i	/	-4.3	-11	5	9	+
O=S(=O)(CC(CN1CCOCC1)N1CCOCC1)c1ccccc1 (stereo not given)	i	i	0.4	1	-19	0	/
CC(=O)N(C)Cc1ccc(C(=O)CCl)cc1	i	i	-4.6	-16	-14	-1	+
COc1cc(OC)c(C2=NOC(C(=O)N3CCc4ccccc4C3)C2)cc1Cl (stereo not given)	i	i	1.1	-1	-10	0	/
COc1ccc(NC(=O)c2oc3cc(C)c(C)cc3c2C)c(OC)c1	i	i	-4*	0	-4	0	i
CCC(=O)c1ccc(OC(C)C(=O)NC2(C#N)CCCCC2)cc1 (stereo not given)	i	i	0.67	1	-12	-1	/
Cc1ccc(N(CCC#N)C(=O)CCl)cc1C	i	i	-4.4*	4	-7	0	+
COc1ccc(-c2cc(C(F)(F)F)nc(S(C)(=O)=O)n2)cc1	i	i	-5.3*	-22	-17	7	i
CC(=O)Nc1ccc2nc(CN3CCN(Cc4ccc(F)cc4)C(CCO)C3)ccc2c1 (stereo not given)	i	i	-0.12	1	-20	1	/
COc1cc2c3nnc(-c4ccccc4)c-3cn(Cc3ccccc3F)c2cc1OC	i	/	1.4	1	-40	-1	/
Cc1ccc2nc(SCC(=O)N3CCN(C(=O)c4ccco4)CC3)[nH]c2c1	i	i	-0.54	2	-28	19	/
Cc1ccc2nc(SCC(=O)Nc3ccc(C(N)=O)cc3)[nH]c2c1	i	i	-6.7*	3	-18	12	i
Cc1cccc(-n2c(SCc3ccc(C#N)cc3)nnc2-c2c[nH]c3ccccc23)c1	i	i	0.64	2	-3	0	/
CC(=O)Nc1ccccc1NC(=O)c1ccc(C)c(C)c1	i	i	0.28	0	-15	0	/
Cn1c(N)c(N2CCN(c3ccccc3)CC2)c(=O)[nH]c1=O	i	i	-0.17	0	-18	2	/
Cc1cc(C)n(-c2nc(NCCN(C)C)c3c4c(sc3n2)CCCC4)n1	/	i	-4.6*	-30	-17	-2	i
CCOC(=O)/C(=C\c1cn(C)c2ccccc12)[N+](=O)[O-]	i	i	-3.7*	2	-10	1	+
Cc1ccc(S(=O)(=O)Nc2nc(C)c(NC(=O)Nc3ccc(Cl)cc3Cl)s2)cc1	i	i	0.3	-2	4	0	/
O=c1c(Cl)c(Cl)cnn1Cc1nnc(-c2ccccc2Br)o1	i	i	-5.6*	-16	-37	42	+
CC(C)C(=O)n1nc(-c2cccnc2)nc1NCc1ccc(F)cc1	i	i	0.63	3	-10	30	/
COc1cccc(NC(=O)Cc2ccccc2)c1	i	i	0.81	11	-7	0	/
O=C(Cc1ccccc1)Nc1cccc(N2C(=O)C=CC2=O)c1	i	/	-4.7*	-18	-6	1	+
CCOC(=O)COc1ccc2c(=O)cc(-c3ccccc3)oc2c1	/	i	0.2	3	-11	0	/
CC(=O)Nc1ccc(S(=O)(=O)N/N=C/c2ccc(C)s2)cc1	i	i	-0.65	1	-7	1	/
Cc1nc([N+](=O)[O-])c(Br)n1CC(=O)c1ccc(Br)cc1	i	i	-4.3*	-8	-22	1	+
SMILES	Autophagy HCS	HSV replic up	Dynein transport	TNF death inh	Furin inh	L929 necroptosis	Dynein inh conf
CCOC(=O)C(=Cc1ccc(F)cc1)C(=O)OCC	i	i	-5.2*	-24	-20	1	+
CN(C)CC(C(=O)c1ccccc1)c1ccccc1 (stereo not given)	i	i	-3.7*	-27	-9	7	+
O=C(Cn1c(=O)oc2cc(S(=O)(=O)NCc3ccccc3)ccc21)N1CCCC1	/	i	-5.2*	0	-12	1	i
O=C(CCl)Nc1ccc(-c2ccccc2)cc1	i	i	-5.4*	-16	-24	15	+
O=C1C2C3C=CC(CO)(O3)C2C(=O)N1c1ccc(-c2ccccc2)cc1 (stereo not given)	i	i	-4.4*	1	-36	1	+
CCOC(=O)C1=C(Cc2ccc(OC)cc2)C(=O)c2ccccc2C1=O	i	/	-6.1	-21	-12	-1	+
CCc1ccc(/C=C/C(=O)c2c(C)cc(C)[nH]c2=O)cc1	i	i	-4*	-17	-14	2	+
O=C(O)c1ccc(N=Cc2c(O)ccc3oc4c(c23)CCCC4)cc1	/	i	0.015	-17	-10	1	/
CCC(=O)c1ccc(OCC(=O)c2ccc3c(c2)NC(=O)CO3)cc1	/	i	-0.65	0	-18	0	/
Cc1cc(C)nc(N/N=C/C2=C(O)CC(c3ccc(F)cc3)CC2=O)n1 (stereo not given)	/	i	-0.75	-13	-3	6	/
CS(=O)(=O)N(CC(=O)Nc1ccccc1Cl)c1ccc(Cl)cc1	i	i	-0.01	2	-35	3	/
COc1ccc(NC(=O)c2sc3nc(Cc4ccccc4)cc(C(F)(F)F)c3c2N)cc1OC	i	i	1.3	3	-10	0	/
CCC(=O)N(CCc1ccc(OC)c(OC)c1)Cc1cc2ccc(C)cc2n2nnnc12	i	i	-1.6	1	-18	1	/
COC(CNC(=O)c1ccc2c3c(onc13)-c1ccccc1C2=O)OC	/	i	-4.9*	-30	-16	-3	+
Cc1cc(C)nc(Sc2ncnc(N)c2[N+](=O)[O-])n1	i	i	-5.4*	6	-17	2	?
CCOC(=O)C1CCCN(C(=O)Cn2sc3nc(C)cc(C)c3c2=O)C1 (stereo not given)	i	i	-4.1*	-3	-28	0	?
Cc1ncc(CO)c2c1OC(C)(C)OC2	/	i	/	/	/	/	/
CC(C)n1cc(/C(N)=N/O)c(=O)n(Cc2ccccc2)c1=O	/	i	0.99	0	-20	0	/
CC(=O)NCc1ccc(C(=O)CCl)cc1	i	i	-6.8*	-14	-20	39	+
OCC1CCN(Cc2cn(Cc3ccccc3)nc2-c2cc3ccccc3o2)CC1	i	i	1.3	2	-22	2	/
